Results of several laboratories.
Lines come from different studies, so protocols differ.
Target: Casein kinase I isoform epsilon (CSNK1E, Homo sapiens, UniProt P49674)

CCOC(=O)c1cc2cc(-c3cc(C(=O)NCc4ccc(C(=O)O)cc4)nn3C)ccc2[nH]1  remaining binding (cell-free assay, competition with immobilised ligand; 0.1 µM): 100%
CC1(C)NC(=O)c2[nH]c3c(Cl)c(Cl)ccc3c2C1C#N (stereo not shown)  ΔTm (thermal stability, DSF; 10 µM): 1.8 °C
Cc1ccc(NC(=O)c2ccc(CN3CCN(C)CC3)cc2)cc1Nc1nccc(-c2cccnc2)n1  activity vs control (enzyme activity, inhibitor; 0.5 µM): 92.4%
Cn1c2c(Cl)c(Cl)ccc2c2cc(N)[nH]c(=O)c21  ΔTm (thermal stability, DSF; 10 µM): 0.5 °C
N#CCCc1ccc2c(c1)-c1[nH]c3ccc([N+](=O)[O-])cc3c1CC(=O)N2  remaining signal (cell-free assay; 0.5 µM): 91.4%
O=C(O)c1cc(-c2ccc(C3CCNCC3)cc2)c2ccc(-c3ccc(C(F)(F)F)cc3)cc2c1  remaining binding (cell-free assay, competition with immobilised ligand; 1 µM): 100%
Cn1c2c(c3ccccc31)C(C#N)C(C)(C)NC2=O (stereo not shown)  ΔTm (thermal stability, DSF; 10 µM): 0.8 °C
Cc1ccc(C(=O)Nc2ccc(CN3CCN(C)CC3)c(C(F)(F)F)c2)cc1C#Cc1cnc2cccnn12  remaining activity (enzyme activity, inhibitor; 23.5 nM): 88%
CNCc1ccccc1-c1csc([C@H](C)Nc2nc(C)nc3cc(OC)c(OC)cc23)c1  remaining binding (cell-free assay, competition with immobilised ligand; 1 µM): 91%
Nc1nc(Nc2ccc(S(N)(=O)=O)cc2)nn1C(=O)c1c(F)cccc1F  remaining signal (cell-free assay; 0.5 µM): 96.9%
Nc1ncnc2occ(-c3ccc(NC(=O)Nc4cc(C(F)(F)F)ccc4F)cc3)c12  remaining activity (enzyme activity, inhibitor; 20 µM): 0.65%
CN(C)C(=O)Cn1cc(-c2nc(C3(c4ccc(-c5cnc(N)nc5)cc4)CC3)no2)cn1  remaining binding (cell-free assay, competition with immobilised ligand; 1 µM): 100%
C[C@@H]1CCN(C(=O)CC#N)C[C@@H]1N(C)c1ncnc2[nH]ccc12  remaining activity (enzyme activity, inhibitor; 0.5 µM): 101%
O=C(Nc1cnn(-c2csc(C(=O)NC3COC3)c2)c1)Nc1ccccc1Cl  remaining activity (enzyme activity, inhibitor; 5 µM): 89.6%
CCCCN(CCCC)C(=O)CN1C[C@H](c2cc(OC)c3c(c2)OCO3)[C@@H](C(=O)O)[C@@H]1CC(C)(C)CCC  remaining binding (cell-free assay, competition with immobilised ligand; 1 µM): 100%
COc1cc2ncnc(Nc3ccc(Oc4ccccc4)cc3C)c2cc1OC  inhibition (enzyme activity, inhibitor; 1 µM): 2%
CC(C)(C)c1nc(-c2cccc(NS(=O)(=O)c3c(F)cccc3F)c2F)c(-c2ccnc(N)n2)s1  remaining activity (enzyme activity, inhibitor, radiometric; 1 µM): 89%
O=c1c2ccccc2[nH]c(=S)n1CCN1CCC(=C(c2ccc(F)cc2)c2ccc(F)cc2)CC1  remaining activity (enzyme activity, inhibitor; 0.5 µM): 100%
CCS(=O)(=O)c1cc2cc(C[C@@](O)(CC(C)(C)c3ccc(F)cc3C(N)=O)C(F)(F)F)[nH]c2cn1  remaining binding (cell-free assay, competition with immobilised ligand; 1 µM): 97%
CS(=O)(=O)CCNCc1ccc(-c2ccc3ncnc(Nc4ccc(OCc5cccc(F)c5)c(Cl)c4)c3c2)o1  remaining activity (enzyme activity; 0.5 µM): 99.4%
O=C(N1CCS(=O)(=O)CC1)N1C[C@H](c2ccc(OC(F)(F)F)cc2)C[C@H](c2nc(C3CC3)no2)C1  remaining binding (cell-free assay, competition with immobilised ligand; 1 µM): 100%
CC/C(=N\NC(=O)NCc1cccc(O)c1)c1ccc(O)c(C)c1O  inhibition (enzyme activity, inhibitor; 0.1 µM): 3.6%
